Laboratory results reported in ChEMBL document CHEMBL1153067, “Synthesis and optimization of 2-pyridin-3-yl-benzo[d][1,3]oxazin-4-one based inhibitors of human neutrophil elastase” (Bioorg Med Chem Lett, 2009).

Columns and labels:
[1] = Stability in heparin treated rat plasma at 2 uM at 37 degC by electrospray ionization mass spectrometry; format: ADME, cell-free
How it was run: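 Compounds at […] incubated at 37 °C in heparinized rat plasma. Plasma proteins precipitated with acetonitrile, then compound quantified by ESI-MS against an internal standard. t1/2 derived from a first-order rate constant fitted to concentration versus time.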

[2] = Chemical stability in 200 mM sodium borate buffer at pH 9.2; format: physicochemical
How it was run: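 Alkaline hydrolysis followed by loss of the intact benzoxazinone ring absorbance maximum (340 nm 10 nm) in 200 mM sodium borate, pH 9.2, with 1% DMSO.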

Row | Structure (SMILES) | half-life at 2 µM [1] | half-life [2]
1 | CCc1cc(OC)cc2nc(-c3cccnc3N3CCN(C4CCCC4)CC3)oc(=O)c12 | 1.5 h | –
2 | CCc1cc(OC)cc2nc(-c3cccnc3N3CCN(CC(C)C)CC3)oc(=O)c12 | 0.8 h | –
3 | CCc1cc(OC)cc2nc(-c3cccnc3N3CCN(C)CC3)oc(=O)c12 | 1.4 h | 4 h
4 | CCc1cc(OC)cc2nc(-c3cccnc3N3CCN(CCN(C)C)CC3)oc(=O)c12 | 0.13 h | –
5 | CCc1cc(OC)cc2nc(-c3cccnc3N3CCN(CCO)CC3)oc(=O)c12 | 0.283 h | –
6 | CCc1cccc2nc(-c3cccnc3N3CCN(C)CC3)oc(=O)c12 | – | 1.08 h
7 | CCc1cc(OC)cc2nc(-c3cccnc3N3CCC(C(=O)O)CC3)oc(=O)c12 | 1.35 h | 16.7 h
8 | CCc1cc(OC)cc2nc(-c3cccnc3N3CCN(CCN4CCOCC4)CC3)oc(=O)c12 | 0.317 h | –
9 | CCc1cc(N(C)C)cc2nc(-c3cccnc3N3CCN(C)CC3)oc(=O)c12 | – | 122 h
10 | CCc1cc(N(C)C)cc2nc(-c3cccnc3N3CCN(C4CCN(C)CC4)CC3)oc(=O)c12 | – | 115 h
11 | CCc1cc(OC)cc2nc(-c3cccnc3N3CCN(CCC#N)CC3)oc(=O)c12 | 0.183 h | –
12 | CCc1cc(OC)cc2nc(-c3cccnc3N3CCN(C4CCN(C)CC4)CC3)oc(=O)c12 | – | 23.3 h
13 | CCc1cc(OC)cc2nc(-c3cccnc3N3CCN(CC(=O)O)CC3)oc(=O)c12 | 4.5 h | –
14 | CCc1cc(OC)cc2nc(-c3cccnc3N3CCC[C@@H](C(=O)O)C3)oc(=O)c12 | 2.5 h | –
15 | CCc1cc(OC)cc2nc(-c3cccnc3N3CCC[C@H](C(=O)O)C3)oc(=O)c12 | 2.33 h | –
16 | CCc1cc(OC)cc2nc(-c3cccnc3N3CCN(CC4CC4)CC3)oc(=O)c12 | 1.15 h | –
17 | CCc1cc(OC)cc2nc(-c3cccnc3N3CCN(CCOC)CC3)oc(=O)c12 | 0.867 h | –
18 | CCCCN1CCN(c2ncccc2-c2nc3cc(OC)cc(CC)c3c(=O)o2)CC1 | 0.85 h | –
19 | CCc1cccc2nc(-c3cccnc3N3CCN(C4CCN(C)CC4)CC3)oc(=O)c12 | – | 0.933 h
20 | CCc1cccc2nc(-c3cccnc3N3CCC(C(=O)O)CC3)oc(=O)c12 | – | 1.48 h
